Common to all, as to type: functional, cell-based
One assay deals with A549. The assay can be described thus: Cytotoxicity against human A549 cells after 72 hrs by sulforhodamine B assay. The settings on record: A549, 72 h. The method, boiled down:
(§1)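 Cells seeded in 96-well plates and exposed in triplicate to a concentration gradient at 37 °C for 72 h. Total protein staining with sulforhodamine B was the read-out. IC50 was calculated by the Logit method from at least three independent experiments.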

In another assay the test system is HL-60. The assay can be described thus: Cytotoxicity against human HL60 cells after 72 hrs by MTT assay. Particulars: HL-60, 72 h. The method, boiled down:
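HL-60 human promyelocytic leukemia cells were plated in 96 wells and treated in triplicate with graded concentrations at 37 °C for 72 h. Viability was read by MTT reduction. IC50 was obtained by the Logit method from at least three independent experiments.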

A further assay concerns A-375. The assay can be described thus: Cytotoxicity against human A375 cells after 72 hrs by sulforhodamine B assay. Particulars: A-375, 72 h. In a few lines: as §1

Each structure is given as a SMILES string.

For seven compounds, IC50 results are on record in ChEMBL document CHEMBL2390836, “Synthesis and antitumor activities of naturally occurring oleanolic acid triterpenoid saponins and their derivatives” (Eur J Med Chem, 2013).

As for `C[C@@H]1O[C@@H](O[C@H]2[C@H](O[C@H]3CC[C@]4(C)[C@H]5CC=C6[C@@H]7CC(C)(C)CC[C@]7(C(=O)O[C@@H]7O[C@H](CO[C@@H]8O[C@H](CO)[C@@H](O[C@@H]9O[C@@H](C)[C@H](O)[C@@H](O)[C@H]9O)[C@H](O)[C@H]8O)[C@@H](O)[C@H](O)[C@H]7O)CC[C@@]6(C)[C@]5(C)CC[C@H]4C3(C)C)OC[C@@H](O)[C@@H]2O)[C@H](O)[C@H](O)[C@H]1O`, the IC50 in the assay on A549 came out at 10.5 µM; with HL-60, 3.2 µM; in the assay with A-375, 7.3 µM.

As to `C[C@@H]1O[C@@H](O[C@H]2[C@H](O[C@H]3CC[C@]4(C)[C@H]5CC=C6[C@@H]7CC(C)(C)CC[C@]7(C(=O)O[C@@H]7O[C@H](CO[C@@H]8O[C@H](CO)[C@@H](O)[C@H](O)[C@H]8O)[C@@H](O)[C@H](O)[C@H]7O)CC[C@@]6(C)[C@]5(C)CC[C@H]4C3(C)C)OC[C@@H](O)[C@@H]2O)[C@H](O)[C@H](O[C@@H]2O[C@H](CO)[C@@H](O[C@@H]3O[C@H](CO)[C@@H](O)[C@H](O)[C@H]3O)[C@H](O)[C@H]2O)[C@H]1O`, the IC50 in the assay on A549, in the assay on HL-60 and in the assay on A-375 was greater than 20 µM throughout.

Regarding `C[C@@H]1O[C@@H](O[C@H]2[C@H](O[C@H]3CC[C@]4(C)[C@H]5CC=C6[C@@H]7CC(C)(C)CC[C@]7(C(=O)O[C@@H]7O[C@H](CO[C@@H]8O[C@H](CO)[C@@H](O)[C@H](O)[C@H]8O)[C@@H](O)[C@H](O)[C@H]7O)CC[C@@]6(C)[C@]5(C)CC[C@H]4C3(C)C)OC[C@@H](O)[C@@H]2O)[C@H](O)[C@H](O[C@@H]2OC[C@@H](O)[C@H](O)[C@H]2O)[C@H]1O`, the IC50 in the assay with A549, with HL-60 and with A-375 was greater than 20 µM throughout.

Consider `C[C@@H]1O[C@@H](O[C@H]2[C@H](O[C@H]3CC[C@]4(C)[C@H]5CC=C6[C@@H]7CC(C)(C)CC[C@]7(C(=O)O[C@@H]7O[C@H](CO[C@@H]8O[C@H](CO)[C@@H](O)[C@H](O)[C@H]8O)[C@@H](O)[C@H](O)[C@H]7O)CC[C@@]6(C)[C@]5(C)CC[C@H]4C3(C)C)OC[C@@H](O)[C@@H]2O)[C@H](O)[C@H](O[C@@H]2O[C@H](CO)[C@@H](O)[C@H](O)[C@H]2O)[C@H]1O`, for which the IC50 with A549, in the assay with HL-60 and with A-375 was greater than 20 µM each time.

With `CC1(C)CC[C@]2(C(=O)O)CC[C@]3(C)C(=CC[C@@H]4[C@@]5(C)CC[C@H](O[C@@H]6O[C@H](CO)[C@@H](O)[C@H](O)[C@H]6O[C@@H]6O[C@H](CO)[C@@H](O)[C@H](O)[C@H]6O)C(C)(C)[C@@H]5CC[C@]43C)[C@@H]2C1` [ACUTOSIDE A], the 50% inhibitory concentration (IC50) in the assay on A549 was determined as 15.3 µM; with HL-60, 12.5 µM; in the assay on A-375, 10.3 µM.

Turning to `COc1cccc2c1C(=O)c1c(O)c3c(c(O)c1C2=O)C[C@@](O)(C(=O)CO)C[C@@H]3O[C@H]1C[C@H](N)[C@H](O)[C@H](C)O1` [DOXORUBICIN], the IC50 with A549 stood at 0.56 µM; in the assay with HL-60, 0.9 µM; in the assay on A-375, 0.75 µM.

In the case of `CC[C@@]1(O)C(=O)OCc2c1cc1n(c2=O)Cc2cc3cc(O)ccc3nc2-1` [HYDROXYCAMPTOTHECIN], the IC50 in the assay with A549 turned out to be 0.56 µM; in the assay with HL-60, 0.25 µM; in the assay on A-375 it was 0.15 µM.
